The source made the active and inactive calls. The calls are words filed in the database; no cut-off is given here.
Test system: Staphylococcus aureus
Assay: Antibacterial activity against fluoroquinolone sensitive Staphylococcus aureus SH1000 at 32 mmol after 24 hrs Kirby-Bauer disc diffusion method
Assay type: functional, organism-based

Structure (SMILES) | Activity
CCOc1cc(C)c2cc3c(C)cc(=O)n4c3c(c2n1)OC4 | inactive

Test system: Staphylococcus aureus
Assay: Antibacterial activity against fluoroquinolone resistant Staphylococcus aureus USA300 JE2 assessed as zone of inhibition at 1 mmol after 24 hrs Kirby-Bauer disc diffusion method
Assay type: functional
How it was run: (§1)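 Compounds dissolved in CHCl3 as 1 mmol or 10 mmol solutions; 20 µL loaded per sterile 6 mm paper disc and dried 30 min at 37 °C; 7 discs per concentration. Single colony grown in Mueller-Hinton broth with aeration for 6 h at 37 °C, diluted in PBS to 0.5 McFarland, then swabbed in three directions onto Mueller-Hinton agar. Discs applied; incubated 24 h at 37 °C.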

Structure (SMILES) | inhibition zone (IZ) [cm]
CCOc1cc(C)c2cc3c(C)cc(=O)n4c3c(c2n1)OCC4 | 0
CCOc1cc(C)c2cc3c(C)cc(=O)n4c3c(c2n1)OCCC4 | 0
CCn1c(=O)cc(C)c2cc3c(C)cc(=O)n4c3c(c21)OC4 | 1.4
O=C(O)c1cn(C2CC2)c2cc(N3CCNCC3)c(F)cc2c1=O [CIPROFLOXACIN] | 0
CCn1c(=O)cc(C)c2cc3c(C)cc(=O)n4c3c(c21)OCCC4 | 0
CCn1c(=O)cc(C)c2cc3c(C)cc(=O)n4c3c(c21)OCC4 | 1.8
CCOc1cc(C)c2cc3c(C)cc(=O)n4c3c(c2n1)OC4 | 0

Test system: Staphylococcus aureus
Assay: Antibacterial activity against fluoroquinolone sensitive Staphylococcus aureus SH1000 assessed as zone of inhibition at 1 mmol after 24 hrs Kirby-Bauer disc diffusion method
Assay type: functional
How it was run: as §1

Structure (SMILES) | inhibition zone (IZ) [cm]
CCOc1cc(C)c2cc3c(C)cc(=O)n4c3c(c2n1)OCC4 | 0
CCOc1cc(C)c2cc3c(C)cc(=O)n4c3c(c2n1)OCCC4 | 0
CCn1c(=O)cc(C)c2cc3c(C)cc(=O)n4c3c(c21)OC4 | 0
O=C(O)c1cn(C2CC2)c2cc(N3CCNCC3)c(F)cc2c1=O [CIPROFLOXACIN] | 1.8
CCn1c(=O)cc(C)c2cc3c(C)cc(=O)n4c3c(c21)OCCC4 | 0
CCn1c(=O)cc(C)c2cc3c(C)cc(=O)n4c3c(c21)OCC4 | 0
CCOc1cc(C)c2cc3c(C)cc(=O)n4c3c(c2n1)OC4 | 0

Test system: Staphylococcus aureus
Assay: Antibacterial activity against fluoroquinolone resistant Staphylococcus aureus USA300 JE2 at 32 mmol after 24 hrs Kirby-Bauer disc diffusion method
Assay type: functional, organism-based

Structure (SMILES) | Activity
CCOc1cc(C)c2cc3c(C)cc(=O)n4c3c(c2n1)OC4 | inactive

Test system: Staphylococcus aureus
Assay: Antibacterial activity against fluoroquinolone sensitive Staphylococcus aureus SH1000 assessed as zone of inhibition at 10 mmol after 24 hrs Kirby-Bauer disc diffusion method
Assay type: functional
How it was run: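 Discs: 6 mm autoclaved paper discs each loaded with 20 μL of compound in CHCl3 (1 or 10 mmol solutions), dried 30 min at 37 °C; 7 discs per compound per level. Inoculum: single colony grown 6 h at 37 °C with aeration in Mueller-Hinton broth, diluted with PBS to 0.5 McFarland, swabbed three directions onto Mueller-Hinton agar. Plates incubated 24 h at 37 °C.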

Structure (SMILES) | inhibition zone (IZ) [cm]
CCOc1cc(C)c2cc3c(C)cc(=O)n4c3c(c2n1)OCC4 | 0
CCOc1cc(C)c2cc3c(C)cc(=O)n4c3c(c2n1)OCCC4 | 0
CCn1c(=O)cc(C)c2cc3c(C)cc(=O)n4c3c(c21)OC4 | 1.8
O=C(O)c1cn(C2CC2)c2cc(N3CCNCC3)c(F)cc2c1=O [CIPROFLOXACIN] | 3.1
CCn1c(=O)cc(C)c2cc3c(C)cc(=O)n4c3c(c21)OCCC4 | 2.3
CCn1c(=O)cc(C)c2cc3c(C)cc(=O)n4c3c(c21)OCC4 | 2.2
CCOc1cc(C)c2cc3c(C)cc(=O)n4c3c(c2n1)OC4 | 0

Test system: Staphylococcus aureus
Assay: Antibacterial activity against fluoroquinolone resistant Staphylococcus aureus USA300 JE2 assessed as zone of inhibition at 10 mmol after 24 hrs Kirby-Bauer disc diffusion method
Assay type: functional
How it was run: as §1

Structure (SMILES) | inhibition zone (IZ) [cm]
CCOc1cc(C)c2cc3c(C)cc(=O)n4c3c(c2n1)OCC4 | 1
CCOc1cc(C)c2cc3c(C)cc(=O)n4c3c(c2n1)OCCC4 | 0
CCn1c(=O)cc(C)c2cc3c(C)cc(=O)n4c3c(c21)OC4 | 2.9
O=C(O)c1cn(C2CC2)c2cc(N3CCNCC3)c(F)cc2c1=O [CIPROFLOXACIN] | 1.2
CCn1c(=O)cc(C)c2cc3c(C)cc(=O)n4c3c(c21)OCCC4 | 2.7
CCn1c(=O)cc(C)c2cc3c(C)cc(=O)n4c3c(c21)OCC4 | 3.2
CCOc1cc(C)c2cc3c(C)cc(=O)n4c3c(c2n1)OC4 | 0

From ChEMBL document CHEMBL4373659, “Synthetic studies on the reverse antibiotic natural products, the nybomycins” (2019)
